In publication PMC4134686 (Journal of the American Chemical Society, 2013):

Legend:
Experiment in all cases: isothermal titration calorimetry
Format in all cases: binding
BsSecA [1] = target: BsSecA (Bacillus subtilis, UniProt P28366, E208Q)
Summary of the method: (§1)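 Full-length native-sequence SecA purified by ion-exchange, hydrophobic and gel-filtration chromatography, then dialysed >18 h against TKM (50 mM Tris-HCl pH 8.0, 50 mM KCl, 5 mM MgCl₂) with 3 buffer changes. Mg-ADP dissolved in final dialysate and titrated at 25 °C into 20 μM WT BsSecA, 30 μM E208Q BsSecA or 10 μM WT EcSecA.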

EcSecA = EcSecA (Escherichia coli, UniProt P10408)
Summary of the method: as §1

BsSecA [2] = target: BsSecA (Bacillus subtilis, UniProt P28366)
Summary of the method: as §1

Nc1ncnc2c1ncn2[C@@H]1O[C@H](COP(=O)(O)OP(=O)(O)O)[C@@H](O)[C@H]1O [Mg-ADP] showed a Kd (BsSecA [1]) of 7700 ± 300 nM, a Kd (EcSecA) of 62 ± 4 nM and a Kd (BsSecA [2]) of 180 ± 10 nM.
